Screening results from PubChem BioAssay.
Compounds with a hit are over-represented: about 2.3% of the library has one in this group of screens.
HIF activator: HIF pathway transcriptional activators, primary screen, cell-based, U2OS HRE-luciferase, luminescence | U2OS HRE-luciferase reporter; normalized: DMSO 0%, desferrioxamine 100% | activation, % at 7.5 µM (by protocol) | hit rate 0.32% among 300,000;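 active means mean activation of at least 10% of the iron chelator positive control signal, with at least half of replicates also reaching 10%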
KLF5 inhibitor: KLF5 expression inhibitors, primary screen, DLD-1 cells, luminescence; DLD-1 KLF5 promoter-luciferase reporter; inhibition, % at 5 µM; hit rate 0.23% among 290,000; AID 1700, 2009;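 active means inhibition above a per-plate limit of that plate's mean compound inhibition plus 3 SD, cut at about 60% in these data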;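 further: 0% = DMSO wells and 100% = LY294002 at 200 µM; higher means less KLF5 promoter-driven luciferase light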
Beta cell apopt: inhibitors of cytokine-induced beta cell apoptosis, primary screen, luminescence | INS-1E cytokine-induced death, ATP luminescence, 48 h; percent of positive-control rescue, neutral wells zero | protection from apoptosis, % (no concentration beside the values) | hit rate 0.8% among 300,000;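 active means Every replicate reaches about 75%, or at least half do and their mean reaches it too, limit read from the data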;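 further: 0% = cytokine-treated negative control wells and 100% = positive control rescue; higher means more ATP so stronger rescue from cytokine killing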
T cruzi repl: inhibitors of intracellular T. cruzi growth, primary screen, luminescence, NIH3T3 host cells; T. cruzi beta-gal in NIH3T3, 90 h; inhibition, % (no concentration beside the values); hit rate 1.4% among 300,000;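 active means mean inhibition across valid replicates above about 55%, limit read from the data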;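 further: signal also drops with host cell toxicity which is not excluded here; 0% = plate median of DMSO wells and 100% = zero luminescence signal; higher percent means less beta-gal luminescence so fewer parasites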
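System – NIH/3T3 host cells with β-galactosidase reporter T. cruzi · Doses – single 50 nL compound addition per well in DMSO · Reagent – 5000 T. cruzi trypomastigotes/well · Medium – Low-serum DMEM with 2% FBS · Timing – ≥90 h infection period, 3 h prior cell attachment · Evaluation – parasite load inhibition, % · Technique – GalScreen luminescence, 60 min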
A1 inh: caspase 3/7 activation in MEF A1-2A-BIM cells, primary screen, A1 inhibitor project, cell-based, luminescence, HTS; caspase activation, % (no concentration beside the values); hit rate 0.066% among 330,000; AID 2462, 2010; Caspase-Glo 3/7 luminescence, 3 h; percent of clofoctol response, vehicle zero;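 active means over half of replicate activation scores above 10%, or exactly half above 10 with the replicate mean above 10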
Starred values were filed as active, the others as inactive.

What do the screens show for `C=C1C(O)[C@@H]2O[C@]3(CC[C@H](/C=C/C(C)[C@@H]4CC(C)=CC5(O[C@H](C[C@@](C)(O)C(=O)O)CCC5O)O4)O3)CC[C@H]2O[C@@H]1C(O)CC(C)[C@H]1OC2(CCCCO2)CCC1C` (stereo partly drawn)?
Beta cell apopt: 84.6*; A1 inh: -1.5

Results for Cc1nc2ccccc2c(=O)n1-c1cc([N+](=O)[O-])cc([N+](=O)[O-])c1 ?
HIF activator: -0.2; KLF5 inhibitor: 9.7; Beta cell apopt: 6.5; T cruzi repl: 55.3*; A1 inh: -0.8

Results for Cc1nc2ccccc2c(=O)n1/N=C/c1cc(Br)cc(Br)c1O ?
HIF activator: 181.3*; T cruzi repl: -10.5; A1 inh: -0.2

How did C/C=C(\C)C(=O)OC1C(C)=C2C(C1OC(=O)CCCCC)C(C)(OC(C)=O)CC(OC(=O)CCC)C1(O)C2OC(=O)C1(C)O (stereo not drawn) do in these assays?
HIF activator: 2.8; Beta cell apopt: 107.5*; T cruzi repl: 9.6; A1 inh: 0.3

What do the screens show for `Cn1c(NN=O)nc2ccccc21`?
HIF activator: 65.8*; KLF5 inhibitor: -37.1; Beta cell apopt: 100.3*; T cruzi repl: 55.2*; A1 inh: -2.0

What do the screens show for `COC(=O)C1=C(c2ccccc2)C[C@@H]2CC[C@H]1N2C(=O)N1CCC(O)CC1`?
HIF activator: 0.2; Beta cell apopt: -10.5; T cruzi repl: -20.4; A1 inh: -0.2

How did Clc1ccc(CCC(Cn2ccnc2)Sc2c(Cl)cccc2Cl)cc1 (stereo not drawn) do in these assays?
Beta cell apopt: 16.1; A1 inh: 0.5

How did CN1CCc2nc3sc(C#N)c(N)c3c(-c3cccs3)c2C1 do in these assays?
HIF activator: 0.1; KLF5 inhibitor: -3.1; Beta cell apopt: 4.2; T cruzi repl: 66.6*; A1 inh: 1.5

Results for O=c1c2ccccc2nc(-c2ccco2)n1-c1ccc(Br)cc1 ?
HIF activator: -0.4; KLF5 inhibitor: -8.7; Beta cell apopt: -0.4; T cruzi repl: 20.8; A1 inh: 1.4

Results for Cc1ccsc1C(=O)C1CCCN(Cc2cnc(N3CCOCC3)s2)C1 (stereo not drawn) ?
HIF activator: 0.1; KLF5 inhibitor: -18.5; Beta cell apopt: 1.2; T cruzi repl: 59.8*; A1 inh: 1.3

Results for Cc1ccsc1C(=O)C1CCCN(Cc2cnc(N)nc2)C1 (stereo not drawn) ?
HIF activator: -0.4; KLF5 inhibitor: 0.2; Beta cell apopt: -8.1; T cruzi repl: 8.8; A1 inh: 0.4

What do the screens show for `Cc1nc2ccccc2c(=O)n1-c1ccncc1`?
HIF activator: 0.1; KLF5 inhibitor: -22.5; Beta cell apopt: -0.4; T cruzi repl: -3.0; A1 inh: -0.1

How did O=C(CSC1c2ccccc2-c2ccccc21)N/N=C/c1ccccc1O do in these assays?
HIF activator: 9.9*; KLF5 inhibitor: -12.3; Beta cell apopt: 86.8*; T cruzi repl: 59.7*; A1 inh: -1.7

Results for O=C(CSC1c2ccccc2-c2ccccc21)N/N=C/c1ccc(C(=O)O)cc1 ?
HIF activator: 0.0; KLF5 inhibitor: -6.0; Beta cell apopt: -6.3; T cruzi repl: -23.7; A1 inh: 0.6

Results for Cn1ncnc2c(=O)n(C)c(=O)nc1-2 ?
HIF activator: -3.7; Beta cell apopt: 125.0*; T cruzi repl: 62.6*; A1 inh: -4.4

How did CCC1=CCN(CCc2c(C)[nH]c3ccccc23)CC1 do in these assays?
HIF activator: -0.1; Beta cell apopt: -5.3; T cruzi repl: 17.3; A1 inh: 0.3

How did COc1cc(CC2(CCc3ccncc3)C(=O)NC(=O)NC2=O)cc(OC)c1OC do in these assays?
HIF activator: 0.1; KLF5 inhibitor: 4.3; T cruzi repl: -1.7; A1 inh: 1.7

Results for CN1C(=O)C(Cc2ccc(OCc3ccccc3)cc2)C(=O)N(C)C1=O ?
HIF activator: 1.8; KLF5 inhibitor: -84.9; Beta cell apopt: -6.5; T cruzi repl: -1.3; A1 inh: -2.8

How did Cc1cc(OCC(=O)NC(Cc2ccc(Cl)cc2)C(=O)O)c2c3c(c(=O)oc2c1)CCCC3 (stereo not drawn) do in these assays?
HIF activator: -0.1; KLF5 inhibitor: -11.5; Beta cell apopt: -5.0; T cruzi repl: 3.9; A1 inh: 0.8

What do the screens show for `Cc1ccsc1C(=O)C1CCCN(Cc2cnn(C(C)C)c2)C1` (stereo not drawn)?
HIF activator: 0.0; KLF5 inhibitor: -24.7; Beta cell apopt: -3.5; T cruzi repl: 65.9*; A1 inh: 1.4

How did COC(=O)C[C@]1(C(=O)OC)CN(C#N)N(c2ccc(Cl)cc2)C12c1ccccc1-c1ccccc12 do in these assays?
HIF activator: -3.5; KLF5 inhibitor: 37.0; Beta cell apopt: 111.6*; T cruzi repl: 49.3; A1 inh: 0.4

Results for CNC(=O)O/N=C/c1nn(C(=O)C(C)(C)C)cc1Br ?
HIF activator: -0.5; KLF5 inhibitor: -15.4; Beta cell apopt: -8.1; T cruzi repl: -2.1; A1 inh: 0.5

Results for Cc1nc2ccccc2c(=O)n1-c1ccc(Br)cn1 ?
HIF activator: 0.1; KLF5 inhibitor: -31.3; Beta cell apopt: -2.5; T cruzi repl: -15.7; A1 inh: 0.3

What do the screens show for `Nc1ncc([N+](=O)[O-])s1`?
Beta cell apopt: -2.1; A1 inh: -0.3

Results for Clc1ccc(C(Cn2ccnc2)OCc2csc3c(Cl)cccc23)c(Cl)c1 (stereo not drawn) ?
Beta cell apopt: 86.5*; A1 inh: -1.0

Results for CCc1ccc(CN2CCN(Cc3ccc(SC)cc3)CC2)cc1 ?
HIF activator: -0.3; KLF5 inhibitor: -40.8; Beta cell apopt: -0.5; T cruzi repl: 70.2*; A1 inh: 0.1

What do the screens show for `COC(=O)[C@@H]1[C@@H](C(=O)OC)C2(c3ccccc3-c3ccccc32)N(c2ccc(Cl)cc2)N1C#N`?
HIF activator: -4.1; KLF5 inhibitor: -1.1; Beta cell apopt: 49.8; T cruzi repl: 55.8*; A1 inh: -1.1

What do the screens show for `COc1ccc2c(c1O)C13CCN(C)C(C2)C1CCC(=O)C3` (stereo not drawn)?
HIF activator: -1.0; Beta cell apopt: -3.3; T cruzi repl: -9.4; A1 inh: 0.2

Results for CC(C)(C)c1cc(C=C(C#N)C#N)cc(C(C)(C)C)c1O ?
Beta cell apopt: 117.1*; A1 inh: 0.2

Results for COc1cc2c(cc1OC)-c1c(OC)c(OC)c(OC)c3ccnc(c13)C2=O ?
HIF activator: 0.2; KLF5 inhibitor: 10.9; Beta cell apopt: 89.2*; T cruzi repl: 20.4; A1 inh: 0.7

How did CCc1ccc(CN2CCCC(C(=O)c3sccc3C)C2)o1 (stereo not drawn) do in these assays?
HIF activator: -0.2; KLF5 inhibitor: -7.8; Beta cell apopt: -4.0; T cruzi repl: 54.8*; A1 inh: 0.5
